In ChEMBL document CHEMBL1765072, “Inhibition of amyloidogenesis by nonsteroidal anti-inflammatory drugs and their hybrid nitrates” (J Med Chem, 2011):
Calls of active or inactive are those of the source. No cut-off for these calls is given here.

Experiments:
[1] = Cytotoxicity against mouse RAW264.7 cells assessed as cell viability at 10 uM after 24 hrs by MTT assay relative to control; assay type: cell-based; settings: read-out: Activity
Summary of the method: (§1)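 RAW 264.7 cells given 0.5 mg/ml MTT in medium for 4 h, washed with PBS; formazan dissolved in DMSO, shaken 30 min, absorbance read at 570 nm against a 630 nm reference. Viability expressed relative to DMSO control.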

N2a (Mus musculus) = assay: Cytotoxicity against mouse N2a/APPsw cells assessed as cell viability at 1 uM after 24 hrs by MTT assay relative to control
N2a [2] = assay: Antiamyloidogenic activity in mouse N2A cells transfected with human APP Swedish mutant assessed as amyloid beta (1 to 42) level at 1 uM after 24 hrs by ELISA relative to control
RAW264.7 [3] = assay: Antiinflammatory activity against mouse RAW264.7 cells assessed as LPS-induced nitrate production at 10 uM treated 30 mins before LPS challenge measured after 24 hrs by Griess reagent method relative to control
[4] = Cytotoxicity against mouse RAW264.7 cells assessed as cell viability at 100 uM after 24 hrs by MTT assay relative to control; assay type: cell-based; settings: read-out: Activity; summary of the method: as §1
RAW264.7 [5] = assay: Antiinflammatory activity against mouse RAW264.7 cells assessed as LPS-induced nitrate production at 100 uM treated 30 mins before LPS challenge measured after 24 hrs by Griess reagent method relative to control
N2a [6] = assay: Antiamyloidogenic activity in mouse N2A cells assessed as degradation of amyloid beta (1 to 42) level at 100 uM treated 24 hrs before amyloid beta (1 to 42) challenge measured after 8 hrs by MALDI/TOF analysis; assay type: functional, cell-based
Summary of the method: (§2)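 Wild-type N2a cells were plated at 100 × 10⁴ cells/well, PBS-washed, and drug-treated in DMEM with 0.2 % FBS. Conditioned medium was collected after 24 h per the legend (18 h per the methods), given NaN₃, spun at 10,000 g, added to an Aβ1–40 + Aβ1–42 mixture, and incubated 8 h at 37 °C. Samples were then given protease inhibitors, spiked with Aβ1–43, and analysed by 4G8/6E10 IP-MALDI-TOF. Values were normalised to cell-free media control; mean and s.d.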

N2a [7] = assay: Antiamyloidogenic activity in mouse N2A cells assessed as degradation of amyloid beta (1 to 40) level at 100 uM treated 24 hrs before amyloid beta (1 to 40) challenge measured after 8 hrs by MALDI/TOF analysis; assay type: functional, cell-based; summary of the method: as §2
N2a [8] = assay: Antiamyloidogenic activity in mouse N2A cells assessed as reduction of amyloid beta (1 to 42)/(1 to 40) ratio at 100 uM treated 24 hrs before amyloid beta (1 to 42)/(1 to 40) challenge measured after 8 hrs by MALDI/TOF analysis; assay type: functional, cell-based; summary of the method: as §2
N2a [9] = assay: Antiamyloidogenic activity in mouse N2A cells transfected with human APP Swedish mutant assessed as reduction of amyloid beta (1 to 42) level at 100 uM after 24 hrs by ELISA; assay type: functional, cell-based
N2a [10] = assay: Antiamyloidogenic activity in mouse N2A cells transfected with human APP Swedish mutant assessed as increase of amyloid beta (1 to 37) level at 100 uM after 24 hrs by ELISA; assay type: functional, cell-based
N2a [11] = assay: Antiamyloidogenic activity in mouse N2A cells transfected with human APP Swedish mutant assessed as reduction of amyloid beta (1 to 42) level at 0.5 uM after 24 hrs by ELISA; assay type: functional, cell-based
Summary of the method: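 N2a/APPsw cells (25 × 10⁴/well, plated 24 h prior) washed with PBS and treated with drug in DMEM with 0.2 % FBS for 24 h. Supernatant got NaN₃ (0.01 % final) and protease inhibitors, was centrifuged, and Aβ1–42 was measured by human sandwich ELISA. Values normalized to DMSO vehicle; mean and s.e.m., at least 4 experiments on separate passages.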

Compound | viability at 24 h, 10 µM [1] [%] | viability at 24 h, 1 µM (N2a (Mus musculus)) [%] | level, % of control at 1 µM (N2a [2]) [%] | level, % of control at 10 µM (RAW264.7 [3]) [%] | viability at 24 h, 100 µM [4] [%] | level, % of control at 100 µM (RAW264.7 [5]) [%] | also measured
O=C(O)C(O)c1ccc(-c2ccc(F)cc2)c(F)c1 (stereo unspecified) | 102 | 99.7 | 106 | 76.3 | – | – | –
O=C(O)C1(c2ccc(-c3ccccc3)c(F)c2)CC1 | – | 103 | 69.5 | – | 101 | 60.7 | –
NC(=O)C(F)(F)c1ccc(-c2ccccc2)c(F)c1 | 100 | 102 | 115 | 82.2 | – | – | –
O=C(O)C1(c2ccc(-c3ccc(C(F)(F)F)cc3)c(F)c2)CC1 | – | 97.2 | 99.3 | – | 102 | 62.4 | –
CSc1ccc(/C=C2/C(C)=C(CC(=O)O)c3cc(F)ccc32)cc1 [SULINDAC SULFIDE] | – | – | 82.6 | – | – | – | –
N#CC(F)(F)c1ccc(-c2ccc(F)cc2)c(F)c1 | 98.2 | 98.2 | 125 | 75.7 | – | – | –
O=C(O)C(O)c1ccc(-c2ccccc2)c(F)c1 (stereo unspecified) | 89.1 | 101 | 82.5 | 59 | – | – | –
COc1ccc2c(c1)c(CC(=O)O)cn2C(=O)c1ccc(Cl)cc1 | 97.9 | – | 102 | 65.9 | – | – | –
O=C(OCCBr)C1(c2ccc(-c3ccc(C(F)(F)F)cc3)c(F)c2)CC1 | – | – | – | – | 113 | 14.7 | –
O=C(OCCBr)C1(c2ccc(-c3ccccc3)c(F)c2)CC1 | – | – | – | – | 109 | 18.9 | –
CC(F)(C(=O)O)c1ccc(-c2ccccc2)c(F)c1 (stereo unspecified) | 99.7 | 101 | 98.8 | 80.8 | – | – | –
O=C(OCCO[N+](=O)[O-])C1(c2ccc(-c3ccc(Cl)c(Cl)c3)c(F)c2)CC1 | – | – | – | – | 135 | 40 | –
CCC(C#N)(CC)c1ccc(-c2ccccc2)c(F)c1 | – | 97.3 | 125 | – | – | – | –
CC(C(=O)O)c1ccc(-c2ccccc2)c(F)c1 (stereo unspecified) [FLURBIPROFEN] | – | – | 86.6 | 80.7 | 10.9 | 69.1 | Activity (N2a [6]): Active; Activity (N2a [7]): Active; Activity (N2a [8]): Active; inhibition (N2a [9]): Active; Activity (N2a [10]): Active
O=C(O)CC1=C/C(=C/c2ccc(SC(F)(F)F)cc2)c2ccc(F)cc21 | 104 | – | 99.4 | 1.7 | – | – | –
O=C(OCCO[N+](=O)[O-])C1(c2ccc(-c3ccccc3)c(F)c2)CC1 | – | – | – | – | 113 | 47.3 | inhibition (N2a [11]): Active
O=C(O)CC1=C/C(=C/c2ccc(C(F)(F)F)cc2)c2ccc(F)cc21 | 100 | – | 91 | 29.2 | – | – | –
COc1ccc2c(c1)c(CC(=O)Nc1ccc(Cl)cc1)c(C)n2C(=O)c1ccc(Cl)cc1 | 92.2 | – | 295 | 68.6 | – | – | –
